Published values from different studies.
Each line is one published result; the experiments were not run side by side.
ESR1: Estrogen receptor (ESR1, Homo sapiens, UniProt P03372)
APLNR: Apelin receptor (APLNR, Homo sapiens, UniProt P35414)
Si: Sucrase-isomaltase, intestinal (Si, Rattus norvegicus, UniProt P23739)
ADRA2C: Alpha-2C adrenergic receptor (ADRA2C, Homo sapiens, UniProt P18825)
PLK4: Serine/threonine-protein kinase PLK4 (PLK4, Homo sapiens, UniProt O00444)

With `CC(C)(C)C#Cc1cc(-c2ccnc(N)c2)cc2c(N)n[nH]c12` the IC50 was 4590 nM (Inhibitor of nuclear factor kappa-B kinase subunit beta (IKBKB, Homo sapiens, UniProt O14920); enzyme activity, inhibitor, FRET).
`CC(c1ccccc1)(c1ccc(O)cc1)c1ccc(O)cc1` has an IC50 of 20700 nM (ESR1; reporter gene, antagonist, luciferase).
For `CC(C)C[C@H](NC(=O)[C@H](CCCNC(=N)N)NC(=O)[C@H](CCCNC(=N)N)NC(=O)[C@H](CS)NC(=O)[C@H](CCCNC(=N)N)NC(=O)[C@H](CCC(=O)O)NC(=O)[C@H](CCCNC(=N)N)NC(=O)[C@@H](N)CO)C(=O)N[C@@H](Cc1c[nH]cn1)C(=O)N[C@@H](CO)C(=O)N[C@@H](CC(C)C)C(=O)N1CCC[C@H]1C(=O)N[C@@H](CC(C)C)C(=O)N[C@@H](Cc1ccccc1)C(=O)N1CCC[C@H]1C(=O)O`, the EC50 was 4.2 nM (APLNR; calcium signal, agonist, fluorescence).
`CCCCCc1cc(O)c(C/C=C(\C)CCC=C(C)C)c(O)c1` gave an IC50 of 620000 nM (Si; enzyme activity, inhibitor, absorbance).
The IC50 of `CC[C@H](C)[C@H](NC(=O)[C@H](CCCCN)NC(=O)[C@H](CCCCN)NC(=O)[C@H](C)NC(=O)[C@H](C)NC(=O)[C@@H](NC(=O)[C@H](CCCNC(=N)N)NC(=O)[C@H](CCSC)NC(=O)[C@H](CCC(N)=O)NC(=O)[C@H](CCC(=O)O)NC(=O)[C@H](CCCCN)NC(=O)[C@@H](N)CO)[C@@H](C)CC)C(=O)NCC(=O)N[C@@H](CC(C)C)C(=O)N[C@@H](CC(C)C)C(=O)N[C@@H](CCC(=O)O)C(=O)O` is reported as 20300 nM (APLNR; calcium signal, antagonist, fluorescence).
With `C[C@H](CCCOS(=O)(=O)O)[C@H]1CC[C@H]2[C@@H]3CC[C@H]4C[C@@H](O)CC[C@]4(C)[C@H]3CC[C@]12C` the IC50 was 7050 nM (cGMP-inhibited 3',5'-cyclic phosphodiesterase 3A (PDE3A, Homo sapiens, UniProt Q14432); enzyme activity, inhibitor).
The Ki of `CCCCC1CNC2CCc3ccc(OC)cc3C12` (racemic) is reported as 622 nM (ADRA2C; ligand displacement, radioligand).
The Ki of `COc1cc2c(cc1OC)CN(CCc1ccc(NC(=O)c3cccc4c(=O)c5cccc(OC)c5[nH]c34)cc1)CC2` is reported as 150 nM (ADRA2C; cell-free assay).
For `CCCCCc1cc(O)c2c(c1)OC(C)(CCC=C(C)C)C=C2` (stereo not shown), the IC50 was 540000 nM (Si; enzyme activity, inhibitor, absorbance).
The Kd of `CC[C@H](C)[C@H](NC(=O)[C@@H](N)CCC(=O)O)C(=O)N[C@@H](C)C(=O)N1CCC[C@H]1C(=O)N[C@H](C(=O)N[C@@H](CC(C)C)C(=O)N[C@@H](Cc1c[nH]cn1)C(=O)N[C@@H](CO)C(=O)N[C@H](C(=O)O)[C@@H](C)OP(=O)(O)O)C(C)C` is reported as 22.9 nM (PLK4; binding, MST; pH 8).
For `Clc1ccc(C(c2ccccc2Cl)C(Cl)(Cl)Cl)cc1` (stereo not shown), the IC50 was 2720 nM (Glucocorticoid receptor (NR3C1, Homo sapiens, UniProt P04150); ligand displacement).
The EC50 of `CC[C@H](C)[C@H](NC(=O)[C@H](CCSC)NC(=O)[C@H](CCC(N)=O)NC(=O)[C@H](CCCNC(=N)N)NC(=O)[C@H](Cc1ccccc1)NC(=O)CN)C(=O)N[C@@H](C)C(=O)N[C@@H](CCCNC(=N)N)C(=O)N[C@@H](C)C(=O)N[C@@H](CCCCN)C(=O)N[C@@H](Cc1ccc(O)cc1)C(=O)N[C@@H](CCC(N)=O)C(=O)NCC(=O)N[C@@H](CC(C)C)C(=O)N[C@@H](CC(C)C)C(=O)N[C@@H](Cc1ccc(O)cc1)C(=O)O` is reported as 614 nM (APLNR; calcium signal, agonist, fluorescence).
`CC(C)C[C@H](NC(=O)[C@H](CC(C)C)NC(=O)[C@@H]1CCCN1C(=O)[C@H](C)NC(=O)[C@@H](NC(=O)[C@H](C)N)C(C)C)C(=O)N[C@@H](Cc1c[nH]cn1)C(=O)N[C@@H](CO)C(=O)N[C@H](C(=O)O)[C@@H](C)OP(=O)(O)O` gave a Kd of 39.8 nM (PLK4; binding, MST; pH 8).
For `CC(C)C[C@@H]1NC(=O)[C@H](CCCNC(=N)N)NC(=O)[C@@H]2CCCN2C(=O)[C@H](CCCNC(=N)N)NC(=O)[C@@H](NC(=O)[C@H](Cc2c[nH]cn2)NC(=O)[C@H](CCCCN)NC(=O)[C@@H]2CSSC[C@H](N)C(=O)N[C@@H](CCCNC(=N)N)C(=O)N3CCC[C@H]3C(=O)N[C@@H](CCCNC(=N)N)C(=O)N[C@@H](CC(C)C)C(=O)N2)CSSC[C@@H](C(=O)O)NC1=O`, the IC50 was 10100 nM (APLNR; β-arrestin recruitment, antagonist).
With `CC(C)(c1ccc(O)cc1)c1ccc(C(C)(C)c2ccc(O)cc2)cc1` the IC50 was 2900 nM (ESR1; reporter gene, antagonist, luciferase).
The EC50 of `CC[C@H](C)[C@H](NC(=O)[C@H](CO)NC(=O)[C@H](Cc1c[nH]cn1)NC(=O)[C@H](Cc1ccccc1)NC(=O)[C@H](CCCCN)NC(=O)[C@H](CCCCN)NC(=O)[C@H](CS)NC(=O)[C@H](CC(C)C)NC(=O)[C@H](CCC(=O)O)NC(=O)[C@@H]1CCCN1C(=O)[C@@H](N)CO)C(=O)N1CCC[C@H]1C(=O)N[C@@H](CC(C)C)C(=O)N[C@@H](Cc1ccccc1)C(=O)N1CCC[C@H]1C(=O)O` is reported as 127 nM (APLNR; calcium signal, agonist, fluorescence).
